Consider 4 compounds from paper PMC9890663 (RSC Advances, 2023).

Data set [1] concerns calf thymus DNA (ct-DNA). As to conditions: DNA intercalator; cited from earlier work.
Another data set concerns C. albicans. To be noted: cited from earlier work.
The subject of a further data set is S. aureus ATCC 25923. Description: MIC, broth microdilution. It is filed as cell-based. To be noted: Staphylococcus aureus, ATCC25923, 24 h. The procedure, abridged:
(§1)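 Broth microdilution. S. aureus ATCC 25923 followed CLSI M07-A8 at 5 × 10^5 cfu mL−1; Candida strains followed EUCAST yeast method v7.3.1 at 1 × 10^5 cfu mL−1. Test compound from a 50 mg mL−1 DMSO stock was tested from 500 μg mL−1 downward, with final DMSO <1% v/v. MIC was the lowest concentration inhibiting growth after 24 h at 37 °C, read on a plate reader.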
Background: Broth dilution looks for growth in wells or tubes with falling amounts of substance.

The next data set relates to P. aeruginosa PAO1. The experiment in a line: MIC, broth microdilution. It counts as cell-based. As to conditions: Pseudomonas aeruginosa, PAO1, 24 h.
The subject of data set [2] is C. albicans ATCC 10231. Description: MIC, broth microdilution. It is filed as cell-based. As to conditions: Candida albicans, ATCC10231, 24 h. The procedure, abridged:
as §1

The subject of a further data set is MRC-5 cells. Description: Antiproliferative activity, MTT assay. It is filed as cell-based, human. (Formazan colour is commonly taken as a measure of viable cells.)
The test system of data set [3] is C. albicans ATCC 10231. The experiment in a line: Inhibition of hyphae formation on Spider medium. As to conditions: 0.5 × MIC, vs DMSO control. It is filed as cell-based, Candida albicans.
Data set [4] deals with C. albicans ATCC 10231. Description: Biofilm formation assay, crystal violet staining. It is filed as cell-based, Candida albicans. To be noted: MIC of the complexes applied. The procedure, abridged: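 Candida albicans ATCC 10231 biofilm assay, starting inoculum 1 × 10^6 cfu mL−1. Test compound was applied as two-fold serial dilutions from 3.5 down to 0.05 μg mL−1, then incubated 48 h at 37 °C. Adherent biomass was stained with crystal violet and read at 590.0 nm. The assay was repeated three times.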

Data set [5] has as its system Chromobacterium violaceum CV026. Description: Anti-quorum sensing disc assay, violacein production. It counts as cell-based. As to conditions: 100 μg per disc. The procedure, abridged:
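Agar-overlay disc assay. Inocula were grown overnight in LB at 30 °C and 180 rpm, with antibiotic for CV026. 50.0 μL of culture was seeded into 0.3% semi-solid LB agar and overlaid on LB plates. CV026 received N-hexanoyl-L-homoserine lactone (final 5.0 μM); S. marcescens ATCC 27117 received no autoinducer. Compound was placed on sterile discs and plates incubated overnight at 30 °C. Pigment inhibition was scored as white halo width (mm), distinct from growth-clearance zones.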

In data set [6] the target is bovine serum albumin (BSA) (Bos taurus, UniProt P02769). The experiment in a line: BSA fluorescence emission quenching. It counts as binding. The procedure, abridged:
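Tryptophan fluorescence quenching of 5 μM BSA in PBS pH 7.4, titrated with test compound (DMSO stock) up to 130 μM. Excitation was 290.0 nm and spectra were recorded at 295.0–500.0 nm, with quenching monitored at 365.0 nm. Ksv came from a Stern–Volmer plot, and Kq from Ksv with τ0 of 10^-8 s. KA and binding-site number n came from a log(F0−F)/F vs log[complex] plot.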

In data set [7] the test system is calf thymus DNA (ct-DNA). Description: Competitive EthBr-ct-DNA fluorescence emission study. It counts as binding. The procedure, abridged: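 Ethidium bromide displacement on calf thymus DNA in PBS pH 7.4, with ct-DNA quantified by A260 (ε 6.6 × 10^3 M−1 cm−1). [DNA]/[EthBr] was held at 10 while test compound (10 mM DMSO stock) was increased. Excitation was 545.0 nm, emission 550.0–750.0 nm. Ksv and Kq (τ0 10^-8 s) came from the Stern–Volmer equation; KA and n from a log(F0−F)/F vs log[complex] plot.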

A word on the MIC: it is the lowest concentration that inhibits growth of the organism. A word on the IC50: it is the concentration needed to halve the response being measured.

In brackets after ≈: the same amount, converted by molar mass. Several values for one entry are separate records, joined by “and”; a condition that tells them apart may be missing. Identical values can stand only once. Like-named read-outs stand apart in the source and are kept apart here.

Sequence of bovine serum albumin (BSA) (P02769 25-607): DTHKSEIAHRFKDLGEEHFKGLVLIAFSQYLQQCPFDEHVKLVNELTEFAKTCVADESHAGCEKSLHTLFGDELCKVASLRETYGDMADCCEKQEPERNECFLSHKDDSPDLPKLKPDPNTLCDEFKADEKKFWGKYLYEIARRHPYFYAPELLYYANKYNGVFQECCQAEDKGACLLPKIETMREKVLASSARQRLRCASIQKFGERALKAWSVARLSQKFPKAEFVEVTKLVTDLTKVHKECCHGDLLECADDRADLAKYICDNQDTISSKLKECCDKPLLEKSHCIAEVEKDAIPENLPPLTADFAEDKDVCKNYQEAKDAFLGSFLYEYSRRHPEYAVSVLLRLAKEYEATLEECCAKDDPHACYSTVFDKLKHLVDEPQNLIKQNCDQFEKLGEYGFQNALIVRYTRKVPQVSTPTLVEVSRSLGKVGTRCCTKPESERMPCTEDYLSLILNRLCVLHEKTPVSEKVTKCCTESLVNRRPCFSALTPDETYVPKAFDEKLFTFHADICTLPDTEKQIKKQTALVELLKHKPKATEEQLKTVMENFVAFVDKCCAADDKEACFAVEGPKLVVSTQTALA

For `C[n+]1c2ccccc2c(-c2c3ccccc3[n+](C)c3ccccc23)c2ccccc21` [lucigenin], the Hypochromism with calf thymus DNA (ct-DNA) [1] was 50%.

For [CuCl2(py-2metz)]n, the minimal inhibitory concentration (MIC) in the data set with C. albicans is 31.25 µg/mL.

Consider `COC(=O)c1cnc(-c2cnccn2)cc1C(=O)OC` [py-2pz, dimethyl 6-(pyrazine-2-yl)pyridine-3,4-dicarboxylate], for which the minimal inhibitory concentration (MIC) in the data set with S. aureus ATCC 25923 was > 1830 µM and > 500 µg/mL; against P. aeruginosa PAO1, > 1830 µM and > 500 µg/mL; in the data set with C. albicans ATCC 10231 [2], > 1830 µM and > 500 µg/mL. Moreover, the IC50 in the data set on MRC-5 cells (Homo sapiens, MRC5, 48 h, MRC-5, 48 h treatment) came out at 120 µg/mL (≈ 439 µM). Also, the “C. albicans hyphae formation” value in the data set with C. albicans ATCC 10231 [3] is “did not show a potency to inhibit C. albicans filamentous growth”.

For {[Ag(NO3)(py-2pz)]·0.5H2O}n [Complex 4], the “fold less toxic against MRC-5 than AgSD” value in the data set on MRC-5 cells came out at 1.7 fold. Besides, in the data set with C. albicans ATCC 10231 [4], the “percentage of the formed C. albicans biofilms” value stood at 62%. The “clear zones of inhibition (antibacterial effect)” value in data set [5] is on record as 5 mm. In addition, the values for the Hypochromism (in data set [6] (BSA fluorescence at 365.0 nm); in the data set with calf thymus DNA (ct-DNA) [7] (EthBr-ct-DNA fluorescence)) were 60.5% and 15.4%, respectively. Besides, the K sv entry in [6] (Stern-Volmer constant, BSA 5 μM, PBS pH 7.4) is “(2.10 ± 0.02) × 10^4 M^−1”; in the data set with calf thymus DNA (ct-DNA) [7] (Stern-Volmer constant, EthBr-ct-DNA, PBS pH 7.4), “(1.14 ± 0.01) × 10^3 M^−1”. The “K A” value in data set [6] (binding constant, BSA) was determined as 21500 M⁻¹; with calf thymus DNA (ct-DNA) [7] (binding constant, ct-DNA), 2000 M⁻¹. Further, the K q turned out to be 2.1e+12 M⁻¹ s⁻¹ in data set [6] (quenching rate constant, BSA) and 1.14e+11 M⁻¹ s⁻¹ with calf thymus DNA (ct-DNA) [7] (quenching constant, EthBr-ct-DNA).
